Results as given in article PMC3717159 (Investigational New Drugs, 2012).
pIC50: −log10 of the molar value.

Columns and labels:
human MET kinase domain [1] = biological target: T1, human MET kinase domain (Homo sapiens, UniProt P08581); assay: MET kinase radiometric filter-binding assay; assay type: biochemical; details: versus ATP
human MET kinase domain [2] = biological target: T1, human MET kinase domain; assay: MET kinase spin column assay; assay type: biochemical; details: from Koff
DU145 cells = assay: HGF induced cell scattering assay; assay type: cell-based; details: 0.01–10 μM, HGF 20 ng/ml, 48 h, colony counts
Outline: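 DU145 cells (2 × 10^3/well) were plated on poly-D-lysine and given test compound (0.4 % DMSO), then immediately human HGF (20 ng/ml). After 48 h at 37 °C, cells were fixed in 2 % formaldehyde and stained with Alexa488-phalloidin plus propidium iodide. Colonies (≥ 4 cells) were counted by laser-scanning microplate cytometry.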

MV4-11 cells = assay: In vitro anti-proliferative activity for MV4-11 cells; assay type: cell-based; details: Homo sapiens, MV4-11, read-out: in vitro anti-proliferative activity IC50
[3] = biological target: MET phosphorylation in S114 xenograft tumors (Homo sapiens, UniProt P08581); assay: In vivo MET target inhibition in S114 xenograft tumors; set-up: species or system mouse
Outline: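 Subcutaneous tumors from S114 cells (NIH3T3-derived murine line engineered to express human MET and HGF) in nude mice. Test compound in 10 % acacia, single oral dose. Dose response read 2 h post-dose (n = 8 per dose group, 4 studies pooled); 12 mg/kg time course over 24 h. Tumor phospho-MET measured by MSD ELISA relative to vehicle group, with pharmacokinetic analysis alongside.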

Pharmacokinetics in mice = details: mouse, in vivo, oral
[4] = Pharmacokinetics in non-human primate; details: in vivo, oral
U-87MG xenograft = assay: Anti-tumor growth activity, xenograft model; assay type: in vivo, mouse; details: MET autocrine model, oral
Outline: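 U-87MG xenografts were grown in nude mice. Test compound in 10 % acacia was given orally twice daily, either continuously or intermittently. The 5/2 schedule (5 dosing days, 2 off) ran for 4 cycles; the 9/5 schedule (9 dosing days, 5 off) ran for 2 cycles. Tumour growth was compared with vehicle controls.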

KP4 xenograft = assay: Anti-tumor growth activity, xenograft model; assay type: in vivo, mouse; details: KP4, MET autocrine model, oral
Outline: (§1)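 Xenografts were grown in athymic or CD-1 nude mice. Test compound was formulated in 10 % acacia and given orally twice daily without interruption. Tumour growth was compared with a vehicle-treated control group.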

MKN45 xenograft = assay: Anti-tumor growth activity, xenograft model; assay type: in vivo, mouse; details: MKN45, very high MET gene amplification, oral
Outline: as §1

H441 xenograft = assay: Anti-tumor growth activity, xenograft model; assay type: in vivo, mouse; details: H441, MET over-expression, oral
Outline: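 H441 xenografts were grown in nude mice. Test compound in 10 % acacia was given orally twice daily, either continuously or on intermittent schedules. The 5/2 schedule (5 dosing days, 2 drug-free days) ran for 6 cycles; the 9/5 schedule (9 dosing days, 5 drug-free days) ran for 3 cycles. Tumour growth was compared with vehicle controls.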

H1993 xenograft = assay: Anti-tumor growth activity, xenograft model; assay type: in vivo, mouse; details: H1993, co-express MET and MST1R, oral
Outline: as §1

HT29 xenograft = assay: Anti-tumor growth activity, xenograft model; assay type: in vivo, mouse; details: HT29, co-express MET and MST1R, oral
Outline: as §1

MV4-11 xenograft = assay: Anti-tumor growth activity, xenograft model; assay type: in vivo, mouse; details: MV4-11, FLT3-activating mutation, oral
Outline: (§2)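 Nude mice (athymic or CD-1) carried H1299 orthotopic tumours or MV4-11 xenografts. Test compound was formulated in 10 % acacia and given orally.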

H1299 orthotopic model = assay: Anti-tumor growth activity, orthotopic model of NSCLC; assay type: in vivo, mouse; details: AXL over-expression, oral
Outline: as §2

U-87MG xenograft tumors = assay: Multiplexed immunofluorescence tumor tissue imaging of U-87MG xenograft tumors; assay type: in vivo, mouse; details: 12 mg/kg once daily, 28 days, vs vehicle
Outline: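 Mice bearing U-87MG xenografts received test compound orally (10 % acacia) at 1.3 or 12 mg/kg once daily for 28 days, or vehicle. Tumours were then excised and fixed in Zinc-Tris. One panel stained […], CD31, Ki67 and TUNEL; the other stained Hoechst, CD31, GLUT1 and smooth muscle actin. Staining was quantified by imaging.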

ALK = ALK (Homo sapiens, UniProt Q9UM73); assay: Biochemical screening against 442 kinases
LTK = LTK (Homo sapiens, UniProt P29376); assay: Biochemical screening against 442 kinases
[5] = S114 xenograft, 2 h after dose, oral, 4 studies
[6] = S114 xenograft, plasma concentration, 2 h after dose

Chain of MET phosphorylation in S114 xenograft tumors (P08581 25-1390): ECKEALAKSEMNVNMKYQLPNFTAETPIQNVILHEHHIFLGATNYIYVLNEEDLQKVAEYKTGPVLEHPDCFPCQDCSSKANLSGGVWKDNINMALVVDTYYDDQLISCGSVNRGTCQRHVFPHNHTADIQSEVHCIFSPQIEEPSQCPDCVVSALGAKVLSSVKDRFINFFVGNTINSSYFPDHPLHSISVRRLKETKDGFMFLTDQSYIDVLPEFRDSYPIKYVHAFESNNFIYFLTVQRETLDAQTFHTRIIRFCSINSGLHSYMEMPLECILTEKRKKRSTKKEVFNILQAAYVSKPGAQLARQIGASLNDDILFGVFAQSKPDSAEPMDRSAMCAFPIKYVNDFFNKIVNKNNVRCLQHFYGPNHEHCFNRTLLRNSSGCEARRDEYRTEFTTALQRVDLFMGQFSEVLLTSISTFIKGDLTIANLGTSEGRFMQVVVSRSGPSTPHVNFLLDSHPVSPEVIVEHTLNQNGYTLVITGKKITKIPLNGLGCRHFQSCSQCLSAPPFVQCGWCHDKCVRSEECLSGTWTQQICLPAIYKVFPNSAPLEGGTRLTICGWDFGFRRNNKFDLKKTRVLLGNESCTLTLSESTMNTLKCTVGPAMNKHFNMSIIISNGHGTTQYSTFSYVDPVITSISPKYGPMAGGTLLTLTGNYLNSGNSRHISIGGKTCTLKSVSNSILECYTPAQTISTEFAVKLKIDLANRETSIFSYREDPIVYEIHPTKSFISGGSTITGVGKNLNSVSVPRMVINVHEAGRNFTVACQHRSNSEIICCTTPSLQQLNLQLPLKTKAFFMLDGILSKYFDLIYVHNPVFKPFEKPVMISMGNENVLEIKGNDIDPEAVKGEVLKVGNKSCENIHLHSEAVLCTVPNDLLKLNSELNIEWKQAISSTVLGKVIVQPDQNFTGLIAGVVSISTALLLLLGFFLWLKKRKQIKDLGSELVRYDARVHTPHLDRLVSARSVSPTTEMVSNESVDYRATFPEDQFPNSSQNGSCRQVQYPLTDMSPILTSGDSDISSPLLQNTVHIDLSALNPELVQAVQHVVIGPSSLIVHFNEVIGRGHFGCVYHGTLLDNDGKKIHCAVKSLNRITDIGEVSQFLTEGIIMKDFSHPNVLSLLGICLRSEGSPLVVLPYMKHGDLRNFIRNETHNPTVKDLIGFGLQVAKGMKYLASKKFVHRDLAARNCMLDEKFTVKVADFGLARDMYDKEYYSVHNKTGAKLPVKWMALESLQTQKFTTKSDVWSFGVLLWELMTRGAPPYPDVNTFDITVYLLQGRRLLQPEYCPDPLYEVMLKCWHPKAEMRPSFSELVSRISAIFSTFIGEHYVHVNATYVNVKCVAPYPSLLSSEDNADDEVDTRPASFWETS
T1 sequence (P08581 1078-1345 limits assumed): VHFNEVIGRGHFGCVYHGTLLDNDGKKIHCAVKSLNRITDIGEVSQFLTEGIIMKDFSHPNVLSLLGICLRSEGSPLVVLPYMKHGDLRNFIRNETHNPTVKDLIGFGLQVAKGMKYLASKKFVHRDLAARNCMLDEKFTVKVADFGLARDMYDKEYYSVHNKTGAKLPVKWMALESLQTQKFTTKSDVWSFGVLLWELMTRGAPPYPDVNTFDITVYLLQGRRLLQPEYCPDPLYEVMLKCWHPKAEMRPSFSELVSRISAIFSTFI
Chain of LTK (P29376 17-864): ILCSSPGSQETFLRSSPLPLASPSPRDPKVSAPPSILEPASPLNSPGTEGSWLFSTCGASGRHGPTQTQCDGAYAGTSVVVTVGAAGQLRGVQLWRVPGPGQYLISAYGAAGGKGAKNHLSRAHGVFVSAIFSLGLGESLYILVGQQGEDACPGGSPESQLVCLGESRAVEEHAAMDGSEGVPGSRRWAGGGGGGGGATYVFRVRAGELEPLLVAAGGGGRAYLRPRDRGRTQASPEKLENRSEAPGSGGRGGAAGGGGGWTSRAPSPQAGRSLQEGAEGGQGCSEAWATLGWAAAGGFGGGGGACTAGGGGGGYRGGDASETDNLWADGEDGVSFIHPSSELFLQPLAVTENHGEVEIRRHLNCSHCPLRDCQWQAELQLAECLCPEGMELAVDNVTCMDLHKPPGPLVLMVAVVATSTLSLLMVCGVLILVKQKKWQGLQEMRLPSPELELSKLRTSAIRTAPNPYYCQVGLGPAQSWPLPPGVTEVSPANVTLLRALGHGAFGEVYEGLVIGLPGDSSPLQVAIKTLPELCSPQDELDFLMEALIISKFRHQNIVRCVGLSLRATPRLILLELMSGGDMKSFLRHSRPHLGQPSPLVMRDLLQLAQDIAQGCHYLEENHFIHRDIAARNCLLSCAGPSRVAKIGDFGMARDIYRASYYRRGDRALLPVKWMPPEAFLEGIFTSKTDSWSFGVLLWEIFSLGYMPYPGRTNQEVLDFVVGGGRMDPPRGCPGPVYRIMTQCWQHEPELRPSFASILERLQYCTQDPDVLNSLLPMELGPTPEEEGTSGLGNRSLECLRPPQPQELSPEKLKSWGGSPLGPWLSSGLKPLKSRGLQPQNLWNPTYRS
Chain of ALK (Q9UM73 19-1620): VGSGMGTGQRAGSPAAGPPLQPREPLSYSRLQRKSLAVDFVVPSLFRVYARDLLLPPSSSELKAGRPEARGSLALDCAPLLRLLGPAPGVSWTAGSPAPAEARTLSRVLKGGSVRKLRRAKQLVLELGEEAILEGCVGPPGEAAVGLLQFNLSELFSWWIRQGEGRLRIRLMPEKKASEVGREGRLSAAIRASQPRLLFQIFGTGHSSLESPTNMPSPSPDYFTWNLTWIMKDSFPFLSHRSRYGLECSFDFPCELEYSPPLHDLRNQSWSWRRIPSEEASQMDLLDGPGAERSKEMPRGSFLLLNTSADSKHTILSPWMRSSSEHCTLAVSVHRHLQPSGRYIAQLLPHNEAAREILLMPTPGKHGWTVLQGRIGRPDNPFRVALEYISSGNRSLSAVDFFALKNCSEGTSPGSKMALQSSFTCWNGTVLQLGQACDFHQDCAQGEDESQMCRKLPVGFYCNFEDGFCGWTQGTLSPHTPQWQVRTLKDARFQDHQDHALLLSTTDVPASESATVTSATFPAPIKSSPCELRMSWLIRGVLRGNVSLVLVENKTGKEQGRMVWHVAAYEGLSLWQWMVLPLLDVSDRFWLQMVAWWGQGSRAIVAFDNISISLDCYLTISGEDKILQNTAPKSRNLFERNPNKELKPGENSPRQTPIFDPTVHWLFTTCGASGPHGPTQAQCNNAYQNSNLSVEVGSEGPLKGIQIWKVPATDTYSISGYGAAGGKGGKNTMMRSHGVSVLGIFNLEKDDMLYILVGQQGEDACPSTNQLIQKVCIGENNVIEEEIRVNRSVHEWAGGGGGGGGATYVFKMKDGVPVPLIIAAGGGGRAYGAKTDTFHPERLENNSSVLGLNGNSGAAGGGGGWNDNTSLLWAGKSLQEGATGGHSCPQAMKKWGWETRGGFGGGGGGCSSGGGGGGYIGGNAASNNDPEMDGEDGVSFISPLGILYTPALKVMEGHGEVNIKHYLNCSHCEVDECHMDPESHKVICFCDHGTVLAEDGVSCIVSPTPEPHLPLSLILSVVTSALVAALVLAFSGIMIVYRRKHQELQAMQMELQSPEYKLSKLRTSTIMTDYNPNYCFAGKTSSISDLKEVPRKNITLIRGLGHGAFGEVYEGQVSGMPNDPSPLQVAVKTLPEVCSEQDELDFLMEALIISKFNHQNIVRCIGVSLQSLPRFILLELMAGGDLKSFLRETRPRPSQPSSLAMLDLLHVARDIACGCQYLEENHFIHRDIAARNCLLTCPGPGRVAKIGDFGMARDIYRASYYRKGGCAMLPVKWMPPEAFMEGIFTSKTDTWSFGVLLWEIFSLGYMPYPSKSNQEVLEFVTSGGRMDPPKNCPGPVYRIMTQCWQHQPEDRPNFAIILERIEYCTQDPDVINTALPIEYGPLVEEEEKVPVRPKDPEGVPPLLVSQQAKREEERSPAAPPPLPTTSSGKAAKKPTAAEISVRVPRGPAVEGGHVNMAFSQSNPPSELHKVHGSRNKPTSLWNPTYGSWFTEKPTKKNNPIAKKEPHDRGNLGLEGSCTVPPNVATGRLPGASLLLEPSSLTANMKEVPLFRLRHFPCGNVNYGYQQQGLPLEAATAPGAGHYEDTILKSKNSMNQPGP

## Cc1ccc(C(=O)Nc2ccc(Oc3cc4cnn(C)c4cc3-c3cn[nH]c3)c(F)c2)c(=O)n1-c1ccc(F)cc1 [LY2801653, N-(3-fluoro-4-{[1-methyl-6-(1H-pyrazol-4-yl)-1H-indazol-5 yl]oxy}phenyl)-1-(4-fluorophenyl)-6-methyl-2-oxo-1,2-dihydropyridine-3-carboxamide]
Human MET kinase domain [1]
  mode of inhibition: competitive
Human MET kinase domain [2]
  half-life (t1/2): 8.75 h
DU145 cells
  effect on HGF-induced DU-145 cell scattering: completely blocked
MV4-11 cells
  pIC50: 8.40
[3]; S114 xenograft, 12 mg/kg oral, 16 h
  p-MET inhibition in tumors by 16 h: no p-MET inhibition was observed
[3]; S114 xenograft, 12 mg/kg oral, at 2 h and maintained up to 8 h
  inhibition of p-MET: Ninety-five percent
[3]; [5]
  composite TED50 (50 % target inhibition dose): 1.2 mg/kg
  composite TED90 (90 % target inhibition dose): 7.4 mg/kg
[3]; S114 xenograft, 2 h post-treatment, single 50-mg/kg dose, oral
  inhibition of MET phosphorylation: 98%
[3]; [6]
  TEC50 (the concentration that inhibited 50 % MET phosphorylation): 0.2 µM
  TEC90 (the concentration that inhibited 90 % MET phosphorylation): 2 µM
[3]; mouse, po, read-out: inhibition of p-MET
  inhibition at 12 mg/kg: 95%
Pharmacokinetics in mice
  half-life: 2.9 h
[4]
  half-life: 14.3 h
U-87MG xenograft
  anti-tumor growth effect: significant anti-tumor growth effect
KP4 xenograft
  anti-tumor growth effect: significant anti-tumor growth effect
MKN45 xenograft
  anti-tumor growth effect: significant anti-tumor growth effect
H441 xenograft
  anti-tumor growth effect: significant anti-tumor growth effect
H1993 xenograft
  tumor activity in xenograft model: demonstrates tumor activity
HT29 xenograft
  tumor activity in xenograft model: demonstrates tumor activity
MV4-11 xenograft
  in vivo anti-tumor growth activity: in vivo anti-tumor growth activity
H1299 orthotopic model
  in vivo anti-tumor growth activity: in vivo anti-tumor growth activity
U-87MG xenograft tumors
  GLUT1 expression: decrease in GLUT1 expression
  apoptotic area: significantly reduced apoptotic area
  pericyte coverage of vessels: increase in pericyte coverage of vessels
ALK
  activity against ALK: does not have significant activity
LTK
  activity against LTK: does not have significant activity
